Measurements reported in ChEMBL document CHEMBL1152483, “To determine the cytotoxicity of chlorambucil and one of its nitro-derivatives, conjugated to prasterone and pregnenolone, towards eight human cancer cell-lines” (Eur J Med Chem, 2009).
Calls of active or inactive are those of the source. No cut-off for these calls is given here.

Tests used:
OVCA3 = test: Cytotoxicity against human OVCA3 cells at < 100 uM after 5 days by MTT assay; assay type: functional, cell-based
Method in brief: (§1)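 Cells are grown in RPMI with 2 mM L-glutamine and 10% FBS and seeded at 400–1000 per well. They get doubling dilutions of drug, each dose in triplicate, for five days at 37 °C, 5% CO2, humidified. MTT at 3 mg/ml is added for 3 h, and formazan is dissolved in DMSO and read at 540 nm minus 620 nm. % growth inhibition is taken against control wells and IC50 calculated.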

MDA-MB-468 [1] = test: Cytotoxicity against human MDA-MB-468 cells transfected with NAD(P)H: quinone oxidoreductase NQO1 at < 100 uM after 5 days by MTT assay; assay type: functional, cell-based; method in brief: as §1
NCI-H460 [2] = test: Cytotoxicity against human H460 cells at < 100 uM after 5 days by MTT assay; assay type: functional, cell-based; method in brief: as §1
Daoy [3] = test: Cytotoxicity against human DaOY cells at < 100 uM after 5 days by MTT assay; assay type: functional, cell-based; method in brief: as §1
MCF7 [4] = test: Cytotoxicity against human MCF7 cells expressing estrogen and progesterone receptor at < 100 uM after 5 days by MTT assay; assay type: functional, cell-based; method in brief: as §1
MDA-MB-468 [5] = test: Cytotoxicity against human MDA-MB-468 cells […] at < 100 uM after 5 days by MTT assay; assay type: functional, cell-based; method in brief: as §1
A-375 [6] = test: Cytotoxicity against human A375 cells at < 100 uM after 5 days by MTT assay; assay type: functional, cell-based; method in brief: as §1
WiDr [7] = test: Cytotoxicity against human WiDr cells at < 100 uM after 5 days by MTT assay; assay type: functional, cell-based; method in brief: as §1
NCI-H460 [8] = test: Cytotoxicity against human H460 cells after 5 days by MTT assay; assay type: functional, cell-based; settings: NCI-H460, 120 h; method in brief: as §1
Daoy [9] = test: Cytotoxicity against human DaOY cells after 5 days by MTT assay; assay type: functional, cell-based; settings: 120 h; method in brief: as §1
[10] = Cytotoxicity against human OVCA3 cells after 5 days by MTT assay; assay type: functional, cell-based; settings: OVCA3, 120 h; method in brief: as §1
[11] = Alkylating activity in 0.2 M acetate buffer of pH 5.6 at 0.1 to 1 mM after 4 hrs by spectrophotometry relative to chlorambucil; assay type: physicochemical; settings: pH 5.6, 4 h, 1000 µM
Method in brief: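 Each compound at 0.1–1.0 mM in 50% (v/v) acetone/ethanol is added to 0.2 M acetate buffer pH 5.6 with 5% (w/v) p-nitrobenzyl pyridine in acetone and incubated 4 h at 37 °C. Colour is then developed with 25% (v/v) 3-amino-1-propanol in tert-butanol and absorbance read at 560 nm.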

MDA-MB-468 [12] = test: Cytotoxicity against human MDA-MB-468 cells transfected with NAD(P)H: quinone oxidoreductase NQO1 after 5 days by MTT assay; assay type: functional, cell-based; settings: MDA-MB-468, 120 h; method in brief: as §1
[13] = Partition coefficient, log P after 1 hr by UV spectroscopy; assay type: physicochemical; settings: octanol/water
Method in brief: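 Compound is shaken in n-octanol/water for 1 h at 20 °C, then spun 10 min at 3600 g and the phases separated. Original and shaken solutions are diluted to 0.8 mg% and compared by UV spectroscopy at 200–400 nm. Log P is calculated by the Leo method.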

A-375 [14] = test: Cytotoxicity against human A375 cells after 5 days by MTT assay; assay type: functional, cell-based; settings: A-375, 120 h; method in brief: as §1
WiDr [15] = test: Cytotoxicity against human WiDr cells after 5 days by MTT assay; assay type: functional, cell-based; settings: 120 h; method in brief: as §1
MCF7 [16] = test: Cytotoxicity against human MCF7 cells expressing estrogen and progesterone receptor after 5 days by MTT assay; assay type: functional, cell-based; settings: MCF7, 120 h; method in brief: as §1
MDA-MB-468 [17] = test: Cytotoxicity against human MDA-MB-468 cells […] after 5 days by MTT assay; assay type: functional, cell-based; settings: MDA-MB-468, 120 h; method in brief: as §1
[18] = Metabolic stability in rat blood assessed as half life; assay type: ADME, tissue-based
[19] = Metabolic stability in rat liver assessed as half life; assay type: ADME, tissue-based
[20] = Chemical stability in phosphate buffer saline assessed as half life by HPLC analysis; assay type: physicochemical
Method in brief: (§2)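 Esters are stored in phosphate buffered saline at 37 °C. Stability is followed over forty-five days by RP-HPLC (C18, acetic acid/acetonitrile pH 5.2, 1.2 ml/min, UV 254 nm), supported by infrared spectroscopy.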

[21] = Chemical stability assessed as rate of hydrolysis after 24 hrs by HPLC analysis in presence of pig liver esterase; assay type: physicochemical; settings: read-out: Activity
Method in brief: (§3)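 Porcine liver esterase is preincubated about 15 min at 37 °C in phosphate buffer pH 7.4, then ester is added. Aliquots are taken at set times, quenched with an equal volume of acetonitrile, vortexed and spun 10 min at 11,600 g. Samples are run on RP-HPLC (C18, 2% acetic acid/acetonitrile pH 5.2, 1.2 ml/min, 254 nm). The zero reaction is ester in buffer alone for 15 min.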

[22] = Chemical stability assessed as rate of hydrolysis after 2 hrs by HPLC analysis in presence of pig liver esterase; assay type: physicochemical; settings: read-out: Activity; method in brief: as §3
[23] = Metabolic stability in human plasma assessed as rate of hydrolysis after 24 hrs; assay type: ADME, cell-free; settings: read-out: Activity
Method in brief: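 Ester stock is made in absolute ethanol and added to freshly prepared human plasma with PBS, then incubated at 37 °C. Samples are mixed with an equal volume of mobile phase, spun 20 min at 11,600 g, and the supernatant is diluted in mobile phase for RP-HPLC.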

MDA-MB-468 [24] = test: Ratio of IC50 for […] human MDA-MB-468 cells transfected with NAD(P)H: quinone oxidoreductase NQO1 to IC50 for human MDA-MB-468 cells […]; assay type: functional
[25] = Chemical stability in phosphate buffer saline at pH 7.4 assessed as compound degradation by HPLC analysis; assay type: physicochemical; settings: read-out: Activity; method in brief: as §2

## C[C@]12CC[C@H](O)CC1=CC[C@@H]1[C@@H]2CC[C@]2(C)C(=O)CC[C@@H]12
OVCA3
  Activity: inactive
MDA-MB-468 [1]
  Activity: inactive
NCI-H460 [2]
  Activity: inactive
Daoy [3]
  Activity: inactive
MCF7 [4]
  Activity: inactive
MDA-MB-468 [5]
  Activity: inactive
A-375 [6]
  Activity: inactive
WiDr [7]
  Activity: inactive

## O=C(O)CCCc1ccc(N(CCCl)CCCl)c([N+](=O)[O-])c1
NCI-H460 [8]
  IC50: 9.53 µM
Daoy [9]
  IC50: 5.3 µM
[10]
  IC50: 15.6 µM
[11]
  Activity: 38%
MDA-MB-468 [12]
  IC50: 3.75 µM
[13]
  logP at 1 h: 3.7
A-375 [14]
  IC50: 9.46 µM
WiDr [15]
  IC50: 13 µM
MCF7 [16]
  IC50: 23 µM
MDA-MB-468 [17]
  IC50: 1.16 µM

## CC(C)(C)OC(=O)CCCc1ccc(N(CCCl)CCCl)cc1 [CHLORAMBUCIL TERTIARY BUTYL ESTER]
[18]
  half-life: 7 h
[19]
  half-life: 2 h

## O=C(O)CCCc1ccc(N(CCCl)CCCl)cc1 [CHLORAMBUCIL]
NCI-H460 [8]
  IC50: 2.19 µM
Daoy [9]
  IC50: 1.36 µM
[10]
  IC50: 8.92 µM
[11]
  Activity: > 100%
MDA-MB-468 [12]
  IC50: 0.79 µM
[13]
  logP at 1 h: 3.8
[20]
  half-life: 1 h
A-375 [14]
  IC50: 2.58 µM
WiDr [15]
  IC50: 7.13 µM
MCF7 [16]
  IC50: 4.5 µM
MDA-MB-468 [17]
  IC50: 0.65 µM

## C[C@]12CC[C@H](OC(=O)CCCc3ccc(N(CCCl)CCCl)cc3)CC1=CC[C@@H]1[C@@H]2CC[C@]2(C)C(=O)CC[C@@H]12
NCI-H460 [8]
  IC50: 11.8 µM
Daoy [9]
  IC50: 19.6 µM
[10]
  IC50: 82.5 µM
[11]
  Activity: 70%
MDA-MB-468 [12]
  IC50: 11.8 µM
[21]
  metabolised at 24 h: 83%
[22]
  metabolised at 2 h: 24%
[23]
  metabolised at 24 h: 51%
[13]
  logP at 1 h: > 8
A-375 [14]
  IC50: 61.4 µM
WiDr [15]
  IC50: > 100 µM
MDA-MB-468 [24]
  Ratio IC50: 1.5
MCF7 [16]
  IC50: 72.5 µM
MDA-MB-468 [17]
  IC50: 5.48 µM

## CC(=O)[C@H]1CC[C@H]2[C@@H]3CC=C4C[C@@H](OC(=O)CCCc5ccc(N(CCCl)CCCl)c([N+](=O)[O-])c5)CC[C@]4(C)[C@H]3CC[C@]12C
NCI-H460 [8]
  IC50: > 100 µM
Daoy [9]
  IC50: > 100 µM
[10]
  IC50: > 100 µM
[11]
  Activity: 4%
MDA-MB-468 [12]
  IC50: 32.6 µM
[21]
  metabolised at 24 h: 83%
[22]
  metabolised at 2 h: 24%
[23]
  metabolised at 24 h: 37%
[13]
  logP at 1 h: > 8
A-375 [14]
  IC50: > 100 µM
WiDr [15]
  IC50: > 100 µM
MDA-MB-468 [24]
  Ratio IC50: 2
MCF7 [16]
  IC50: 68.3 µM
MDA-MB-468 [17]
  IC50: 19.3 µM
[25]
  degraded: 48%

## CC(=O)[C@H]1CC[C@H]2[C@@H]3CC=C4C[C@@H](OC(=O)CCCc5ccc(N(CCCl)CCCl)cc5)CC[C@]4(C)[C@H]3CC[C@]12C
NCI-H460 [8]
  IC50: 36.2 µM
Daoy [9]
  IC50: 41.9 µM
[10]
  IC50: 88.8 µM
[11]
  Activity: 18%
MDA-MB-468 [12]
  IC50: 20.5 µM
[21]
  metabolised at 24 h: 83%
[22]
  metabolised at 2 h: 24%
[23]
  metabolised at 24 h: 37%
[13]
  logP at 1 h: > 8
A-375 [14]
  IC50: 74.2 µM
WiDr [15]
  IC50: 86.3 µM
MDA-MB-468 [24]
  Ratio IC50: 2
MCF7 [16]
  IC50: 90 µM
MDA-MB-468 [17]
  IC50: 10.3 µM

## CC(=O)[C@H]1CC[C@H]2[C@@H]3CC=C4C[C@@H](O)CC[C@]4(C)[C@H]3CC[C@]12C
OVCA3
  Activity: inactive
MDA-MB-468 [1]
  Activity: inactive
NCI-H460 [2]
  Activity: inactive
Daoy [3]
  Activity: inactive
MCF7 [4]
  Activity: inactive
MDA-MB-468 [5]
  Activity: inactive
A-375 [6]
  Activity: inactive
WiDr [7]
  Activity: inactive

## C[C@]12CC[C@H](OC(=O)CCCc3ccc(N(CCCl)CCCl)c([N+](=O)[O-])c3)CC1=CC[C@@H]1[C@@H]2CC[C@]2(C)C(=O)CC[C@@H]12
NCI-H460 [8]
  IC50: > 100 µM
Daoy [9]
  IC50: > 100 µM
[10]
  IC50: > 100 µM
[11]
  Activity: 8%
MDA-MB-468 [12]
  IC50: 10.6 µM
[21]
  metabolised at 24 h: 83%
[22]
  metabolised at 2 h: 24%
[23]
  metabolised at 24 h: 51%
[13]
  logP at 1 h: > 8
A-375 [14]
  IC50: > 100 µM
WiDr [15]
  IC50: > 100 µM
MDA-MB-468 [24]
  Ratio IC50: 1.5
MCF7 [16]
  IC50: > 100 µM
MDA-MB-468 [17]
  IC50: 7.25 µM
[25]
  degraded: 46%
